# Reference: PubChem BioAssay
# Calls of active or inactive are those of the source.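 Rule for the calls, unless noted: active = viability loss from added drug above about 55%, and viability with drug at most 40%, in both replicates (limit read from the data, passing the limit was not always enough); inconclusive = both conditions met in only one replicate; inactive = neither replicate meets both conditions.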
# Tests used:
# [1] = SK-BR-3 cell growth inhibitors, pilot screen, 24 h, human (AID 572;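 active = viability at or below 10% of carrier control in both of two separate runs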;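 note: compound exposure lasted between 18 and 24 h rather than exactly 24 h; 100% = carrier-treated control wells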); conditions: SK-BR-3 viability, CellTiter-Glo luminescence, at 10 µM, stronger effect = lower value
# [2] = HUVEC growth inhibition – cell-based, human, primary screen (AID 575;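 active = viability at or below 30% in both replicate assays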;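 note: 100% = median of untreated cell wells with 0.1% DMSO on each plate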); conditions: HUVEC proliferation, CellTiter-Glo luminescence, 72 h; at 10 µM; stronger effect = lower value
# In short: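 Test system – primary HUVEC, no more than 12 passages · Dosing – one dose, 10 µM final, 0.1% DMSO · Times – 72 h treatment at 37 °C · Measured by – ATP-based CellTiter-Glo luminescent read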
# [3] = growth inhibitors of H69AR lung tumor, primary screen, human, duplicate replicates (AID 580;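 active = viability at or under a set limit in both replicates, limit being median viability minus 3 SD, cut at about 48% in these data, passing the limit was not always enough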;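 note: 100% = mean luminescence of untreated wells and 0% = no signal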); conditions: H69AR lung tumor cells viability, ATP luminescence, 72 h; at 10 µM; stronger effect = lower value
# [4] = reversal of MRP1-mediated doxorubicin resistance, pilot screen, H69AR cells, doxorubicin co-treatment (AID 601); conditions: CellTiter-Glo, 72 h, at 10 µM; for differential viability (reversal): stronger effect = higher value
# [5] = 384-well plate pilot, post-Golgi transport modulator project, inhibition of yeast transport mutant growth (AID 636; in the data active = inhibition above about 31%); conditions: absorbance 615 nm, about 18 h, stronger effect = higher value
# [6] = growth suppression of yeast trafficking mutant, preliminary HTS, modulators of trafficking downstream of Golgi apparatus project, 1536-format plate, OD 615 nm (AID 637; in the data active = inhibition above about 30%); conditions: yeast transport mutant growth, absorbance 615 nm, 18 h; stronger effect = higher value
# [7] = H69AR cells + 2 uM doxorubicin, measured here: viability with 2 uM doxorubicin, stronger effect = lower value
# [8] = H69AR cells, compound alone cytotoxicity
Compound,viability [1],viability [2],viability [3],differential viability (reversal) ([4]; H69AR cells + 2 uM doxorubicin),"viability [4, 7]","viability [4, 8]",inhibition [5],inhibition [6]
CCCc1cc(=O)[nH]c(=S)[nH]1,101% (inactive),97% (inactive),84% (inactive),2.76% (inactive),81.2%,84%,0.78% (inactive),0.17% (inactive)
COc1ccc(-c2cc3ccc(OCc4nn[nH]n4)cc3oc2=O)cc1,104% (inactive),99.2% (inactive),102% (inactive),14.1% (inactive),87.5%,102%,-6.58% (inactive),1.29% (inactive)
CCOC(=O)Cc1csc(NC(=O)CSc2nnc(C3CC3)n2C)n1,95% (inactive),107% (inactive),97.9% (inactive),6.36% (inactive),91.5%,97.9%,-5.81% (inactive),-3.82% (inactive)
CC(=O)c1c(O)cc(C)n(Nc2nc(C)cc(C)n2)c1=O,91% (inactive),84.6% (inactive),71.9% (inactive),-28.5% (inactive),100%,71.9%,-4.05% (inactive),-0.73% (inactive)
Cc1ccccc1Nc1nc(N)nc(CSCc2c(C)noc2C)n1,88% (inactive),101% (inactive),96.4% (inactive),-1.78% (inactive),98.2%,96.4%,3.51% (inactive),3.09% (inactive)
CCOC(=O)C1CSc2[nH]c(=O)sc2C1c1ccccc1 (stereo unspecified),100% (inactive),117% (inactive),93.2% (inactive),-9.41% (inactive),103%,93.2%,0.95% (inactive),-2% (inactive)
CCn1c(SCC(=O)C(C)(C)C)nnc1-c1cnccn1,81% (inactive),107% (inactive),105% (inactive),15.9% (inactive),89.2%,105%,-3.7% (inactive),-9.35% (inactive)
COCCn1c(C)cc(C(=O)COC(=O)c2ccc(N3CCCC3=O)cc2)c1C,95% (inactive),88.4% (inactive),92.3% (inactive),8.88% (inactive),83.4%,92.3%,-4.8% (inactive),2.18% (inactive)
CCOC(=O)N1CCN(C(=O)CN(Cc2ccccc2)S(=O)(=O)c2ccc(OC)c(C)c2)CC1,106% (inactive),102% (inactive),94.7% (inactive),-7.75% (inactive),102%,94.7%,-0.13% (inactive),-3.45% (inactive)
CC(C)NC(=O)c1ccccc1NC(=O)CCS(=O)(=O)Cc1ccccc1,116% (inactive),107% (inactive),87.7% (inactive),-1.34% (inactive),89.1%,87.7%,-1.64% (inactive),9.82% (inactive)
CCOc1ccc(NC(=O)COC(=O)Cn2cnnn2)cc1OCC,86% (inactive),106% (inactive),107% (inactive),-0.92% (inactive),108%,107%,1.23% (inactive),-0.36% (inactive)
O=C(CN(Cc1ccc(F)cc1)C(=O)c1ccco1)NCc1ccc(F)cc1,104% (inactive),112% (inactive),94.1% (inactive),18.5% (inactive),75.6%,94.1%,-8% (inactive),-6.91% (inactive)
O=C(CCC1COc2ccccc2O1)NCC1COc2ccccc2O1 (stereo unspecified),125% (inactive),103% (inactive),87.8% (inactive),4.35% (inactive),83.4%,87.8%,-6.3% (inactive),4.68% (inactive)
CCOC(=O)c1ccc2[nH]c3c(c2c1)CCCCC3=O,80% (inactive),105% (inactive),99.5% (inactive),8.96% (inactive),90.5%,99.5%,-3.6% (inactive),-0.73% (inactive)
COc1ccc(CCN2C(=O)CC(N3CCOCC3)C2=O)cc1 (stereo unspecified),88% (inactive),89.4% (inactive),96.2% (inactive),16.3% (inactive),79.9%,96.2%,2.05% (inactive),-7.58% (inactive)
COc1ccc2c(C)nc(Nc3nc(C)cc(C)n3)nc2c1,84% (inactive),114% (inactive),87.3% (inactive),-6.58% (inactive),93.9%,87.3%,-6.08% (inactive),0% (inactive)
Cc1nc2ccccc2c(=O)n1NC(=O)Nc1ccccc1,111% (inactive),95.1% (inactive),107% (inactive),10.6% (inactive),96%,107%,-1.2% (inactive),-1.82% (inactive)
CN1C(C(=O)Nc2ccccn2)=C(O)c2ccccc2S1(=O)=O,115% (inactive),94.7% (inactive),101% (inactive),13.4% (inactive),87.7%,101%,0.39% (inactive),-0.83% (inactive)
C=CCSc1nnc(NC(=O)c2ccc(S(=O)(=O)NCC3CCCO3)cc2)s1 (stereo unspecified),97% (inactive),84.3% (inactive),90.4% (inactive),-2.83% (inactive),93.2%,90.4%,-3.84% (inactive),-3.71% (inactive)

Compound,viability [1],viability [2],viability [3],differential viability (reversal) ([4]; H69AR cells + 2 uM doxorubicin),"viability [4, 7]","viability [4, 8]",inhibition [5],inhibition [6]
CC(=O)Nc1ccc(NC(=O)Cn2cc3c(n2)CCC(C)C3)cc1 (stereo unspecified),108% (inactive),103% (inactive),90.6% (inactive),-4.05% (inactive),94.6%,90.6%,-8.24% (inactive),-8.73% (inactive)
O=C1C(CCS(=O)c2ccccc2)C(=O)N(c2ccccc2)N1c1ccccc1 (stereo unspecified),112% (inactive),84.5% (inactive),96.6% (inactive),7.85% (inactive),88.7%,96.6%,0.65% (inactive),10.7% (inactive)
O=C(CN1CCN(c2nc(-c3ccc(Cl)cc3)cs2)CC1)NCc1ccco1,67% (inactive),95.6% (inactive),97.9% (inactive),3.06% (inactive),94.8%,97.9%,-5.07% (inactive),-2.18% (inactive)
COc1ccc(OC)c(NC(=O)CSc2nnc(-c3ccco3)n2-c2ccccc2)c1,59% (inactive),83% (inactive),90.4% (inactive),5.04% (inactive),85.4%,90.4%,-6.3% (inactive),3.45% (inactive)
COc1cc(C2Oc3cc(C4Oc5cc(O)cc(O)c5C(=O)C4O)ccc3OC2CO)ccc1O (stereo unspecified),106% (inactive),85.7% (inactive),97.4% (inactive),4.15% (inactive),93.2%,97.4%,1.3% (inactive),-3.5% (inactive)
CCOC(=O)C1=C(C)NC(C)=C(C(=O)OC)C1c1cccc(Cl)c1Cl (stereo unspecified),86% (inactive),11.2% (active),72% (inactive),4.92% (inactive),67.1%,72%,11.3% (inactive),13.2% (inactive)
COC(=O)[C@H](C)NC(=O)Nc1cccc(C(F)(F)F)c1,145% (inactive),97.2% (inactive),89.9% (inactive),-5.75% (inactive),95.7%,89.9%,-0.96% (inactive),30% (active)
CCOC(=O)C1CCN(C(C)=C2C(=O)c3ccccc3C2=O)CC1,98% (inactive),110% (inactive),105% (inactive),10.4% (inactive),94.6%,105%,-4.66% (inactive),7.26% (inactive)
c1ccc(-c2ccc(-c3ccccn3)nn2)nc1,112% (inactive),55.3% (inactive),59.4% (inactive),-10.1% (inactive),69.5%,59.4%,-6.27% (inactive),-0.63% (inactive)
COc1ccccc1OCCOCCn1cnc2ccccc2c1=O,87% (inactive),93.8% (inactive),87.7% (inactive),-3.44% (inactive),91.1%,87.7%,-5.75% (inactive),0.97% (inactive)
Cc1ccc2c(c1C)NC(=O)C2(O)CC(=O)c1ccc2c(c1)OCO2 (stereo unspecified),88% (inactive),83.2% (inactive),88% (inactive),-5.94% (inactive),94%,88%,-1.1% (inactive),2.9% (inactive)
COc1cccc(NS(=O)(=O)c2ccc3[nH]cc(C(=O)NC4CC4)c(=O)c3c2)c1,101% (inactive),70.3% (inactive),70.1% (inactive),-15.6% (inactive),85.7%,70.1%,-1.04% (inactive),2.13% (inactive)
Cc1cc(NS(=O)(=O)c2ccc(NC(=O)Nc3ccc4c(c3)OCO4)cc2)no1,80% (inactive),101% (inactive),92.6% (inactive),-0.555% (inactive),93.2%,92.6%,-6.49% (inactive),0.55% (inactive)
CS(=O)(=O)N(CC(=O)N1CCc2ccccc2C1)c1ccc2c(c1)OCO2,129% (inactive),102% (inactive),102% (inactive),14.2% (inactive),87.8%,102%,-1.04% (inactive),2.13% (inactive)
O=[n+]1cc(-c2ccc(F)cc2)n([O-])c2c1CCC2,97% (inactive),100% (inactive),90.7% (inactive),1.25% (inactive),89.4%,90.7%,-1.82% (inactive),1.97% (inactive)
Cc1cccc(C(=O)O)c1NC(=O)c1ccc(F)cc1,109% (inactive),107% (inactive),104% (inactive),3.75% (inactive),100%,104%,0.27% (inactive),-1.09% (inactive)
Cc1ccc2cc(C(c3nnnn3C3CCCC3)N3CCN(c4ccc(F)cc4)CC3)c(=O)[nH]c2c1 (stereo unspecified),93% (inactive),101% (inactive),67.6% (inactive),8.08% (inactive),59.6%,67.6%,-5.6% (inactive),1.27% (inactive)
COCCNC(=S)c1ccc(OC)cc1,118% (inactive),112% (inactive),86% (inactive),8.94% (inactive),77.1%,86%,-8.27% (inactive),5.27% (inactive)
